Converted amounts (≈) assume the structure as drawn. *1 amine or outer side, *2 acyl side, *3 side chain or, on linkers, in order; H or OH if unused. Where a SMILES comes first, the peptide text is derived from it. Bridges are numbered along the chain shown (N, C = ends). [ ]: non-standard residue; d: D form. The star is where a group is joined. Orn(4R-OH,5R-OH) = O=C([C@H](C[C@@H](O)[C@@H](O)N[*:3])N[*:1])[*:2]; hTyr(3S-OH,4S-OH) = N[C@H](C(=O)O)[C@H](O)[C@@H](O)c1ccc(O)cc1; Gln(3R-OH) = NC(=O)C[C@@H](O)[C@H](N)C(=O)O; Orn(3R-OH) = NCC[C@@H](O)[C@H](N)C(=O)O; Pro(3S-OH) = O=C(O)[C@H]1NCC[C@@H]1O; Hyp = O=C(O)[C@@H]1C[C@@H](O)CN1; X1 = CCC(C)CC(C)CCCCCCCCC(=O)*
Tests used:
Format in all cases: functional
[1] = tested on: Rattus norvegicus; assay: In vivo minimum dose administered subcutaneously b.i.d. which decreases the lung cyst count by 90% using PCP model in dexamethasone-immunosuppressed rats
How it was run: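 Acute Pneumocystis carinii pneumonia model in dexamethasone-immunosuppressed Sprague-Dawley rats dosed sc twice daily for 4 days. Lung cyst counts are compared with untreated controls, and ED90 is the lowest dose giving a 90% reduction.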

[2] = tested on: Kluyveromyces marxianus; assay: In vitro minimum fungicidal concentration (MFC) against Candida pseudotropicalis (MY 2099)
How it was run: (§1)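 Whole-cell broth microdilution assay against reference and clinical Candida isolates; the MFC is the median of at least four duplicate determinations.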

[3] = tested on: Candida tropicalis; assay: In vitro minimum fungicidal concentration (MFC) against Candida tropicalis (MY 1012); how it was run: as §1
[4] = tested on: Candida parapsilosis; assay: In vitro minimum fungicidal concentration (MFC) against Candida parapsilosis (MY 1010); settings: Lodderomyces parapsilosis; how it was run: as §1
[5] = tested on: Mus musculus; assay: In vivo minimum dose administered intraperitoneally b.i.d. which decreases Candida albicans (MY 1055) colony forming units by 99.9% in target organ kidney assay
How it was run: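 Target organ kidney assay in congenitally immunodeficient DBA/2 mice infected with C. albicans MY1055 and dosed ip twice daily. Kidney CFU/g is compared with untreated controls, and ED99.9 is the lowest dose giving a 99.9% reduction.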

[6] = tested on: Candida albicans; assay: In vitro concentration causing 50% inhibition of beta-(1,3)-D-glucan synthesis in a Candida albicans (MY 1208) membrane assay
[7] = tested on: Candida albicans; assay: In vitro minimum fungicidal concentration (MFC) against Candida albicans (MY 1055); how it was run: as §1
[8] = tested on: Candida albicans; assay: In vitro minimum fungicidal concentration (MFC) against Candida albicans (MY 1208); settings: in the assay text read “MY 1028” for “MY 1208”; how it was run: as §1
[9] = tested on: Mus musculus; assay: In vivo dose administered ip bid on days 0-4 which increases the 28-day survival rate of Aspergillus fumigatus by 50%; settings: 672 h
How it was run: (§2)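 DBA/2 mice with disseminated A. fumigatus (MF5668) infection; compound given ip twice daily on days 0–4. Survival followed for 28 days; ED50 taken as the dose that raises the 28-day survival rate by 50%.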

[10] = tested on: Mus musculus; assay: In vivo dose administered intraperitoneally bid on days 0-4 which increases the 28-day survival rate of Aspergillus fumigatus by 50%; settings: ip, 672 h; how it was run: as §2

| SMILES | ED90 [1] [mg/kg] | MFC [2] [µg/mL] | MFC [3] [µg/mL] | MFC [4] [µg/mL] | ED99.9 [5] [mg/kg] | IC50 [6] [µM] | MFC [7] [µg/mL] | MFC [8] [µg/mL] | ED50 [9] [mg/kg] | ED50 [10] [mg/kg] |
| --- | --- | --- | --- | --- | --- | --- | --- | --- | --- | --- |
| CCC(C)CC(C)CCCCCCCCC(=O)N[C@H]1C[C@@H](O)[C@@H](OCCN)NC(=O)[C@@H]2[C@@H](O)CCN2C(=O)[C@H]([C@H](O)CCN)NC(=O)[C@H]([C@H](O)[C@@H](O)c2ccc(O)cc2)NC(=O)[C@@H]2C[C@@H](O)CN2C(=O)[C@H]([C@@H](C)O)NC1=O (stereo not given in full) | 0.019 | < 0.06 | < 0.06 | 0.125 (≈ 0.114 µM) | 0.09 | 0.001 | 0.125 (≈ 0.114 µM) | < 0.06 | 0.03 |  |
| CCC(C)CC(C)CCCCCCCCC(=O)N[C@H]1C[C@@H](O)[C@@H](OCCN)NC(=O)[C@@H]2[C@@H](O)CCN2C(=O)[C@H]([C@H](O)CC(N)=O)NC(=O)[C@H]([C@H](O)[C@@H](O)c2ccc(O)cc2)NC(=O)[C@@H]2C[C@@H](O)CN2C(=O)[C@H]([C@@H](C)O)NC1=O (stereo not given in full) | 0.037 | 1 (≈ 0.902 µM) | 0.25 (≈ 0.226 µM) | 1 (≈ 0.902 µM) | 0.78 | 0.011 | 0.125 (≈ 0.113 µM) | 0.125 (≈ 0.113 µM) | 0.06 |  |
| CCC(C)CC(C)CCCCCCCCC(=O)N[C@H]1C[C@@H](O)[C@@H](O)NC(=O)[C@@H]2[C@@H](O)CCN2C(=O)[C@H]([C@H](O)CC(N)=O)NC(=O)[C@H]([C@H](O)[C@@H](O)c2ccc(O)cc2)NC(=O)[C@@H]2C[C@@H](O)CN2C(=O)[C@H]([C@@H](C)O)NC1=O (stereo partly drawn) (X1-[Orn(4R-OH,5R-OH)]T[Hyp][hTyr(3S-OH,4S-OH)][Gln(3R-OH)][Pro(3S-OH)]; lactam 1-C) | 0.15 | 1 (≈ 0.939 µM) | 0.125 (≈ 0.117 µM) | 2 (≈ 1.88 µM) | 6 |  | 0.5 (≈ 0.469 µM) | 0.25 (≈ 0.235 µM) |  | > 20 |
| CCC(C)CC(C)CCCCCCCCC(=O)N[C@H]1C[C@@H](O)[C@@H](O)NC(=O)[C@@H]2[C@@H](O)CCN2C(=O)[C@H]([C@H](O)CCN)NC(=O)[C@H]([C@H](O)[C@@H](O)c2ccc(O)cc2)NC(=O)[C@@H]2C[C@@H](O)CN2C(=O)[C@H]([C@@H](C)O)NC1=O (stereo partly drawn) (X1-[Orn(4R-OH,5R-OH)]T[Hyp][hTyr(3S-OH,4S-OH)][Orn(3R-OH)][Pro(3S-OH)]; lactam 1-C) | 0.037 | 0.125 (≈ 0.119 µM) | < 0.06 | 0.125 (≈ 0.119 µM) | 0.375 | 0.01 | < 0.06 | < 0.06 | > 20 |  |

— ChEMBL document CHEMBL1127474, “Synthesis and antifungal activity of novel cationic pneumocandin B(o) derivatives” (J Med Chem, 1994)
